Experimental data as given in ChEMBL document CHEMBL1781911, “Verrucamides A-D, antibacterial cyclopeptides from Myrothecium verrucaria” (J Nat Prod, 2011).
Values after ≈ are worked out from the molar mass of the structure shown. Square brackets hold non-standard residues; d marks the D form. Peptide text beside a SMILES is read from it. NMeT = CN[C@H](C(=O)O)[C@@H](C)O; aIle = CC[C@@H](C)[C@H](N)C(=O)O; dNMeF = CN[C@H](Cc1ccccc1)C(=O)O; NMeV = CN[C@H](C(=O)O)C(C)C; NMeS = CN[C@@H](CO)C(=O)O; dNMeA = CN[C@H](C)C(=O)O

Test system: Staphylococcus aureus
Assay: Antibacterial activity against Staphylococcus aureus Col CGMCC 1.2465 after 24 hrs by NCCLS […] method
Type: functional, organism-based
Details: COL CGMCC 1.2465, 24 h
Procedure, shortened: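 Broth microdilution in triplicate per NCCLS guidance; strain grown in Mueller-Hinton broth, 3-4 colonies cultured at 37 °C for 24 h, final inoculum 10^6 cells/mL in MHB. Samples from 10 mg/mL DMSO stocks, serially diluted; ampicillin positive control. Incubated 37 °C for 24 h, growth read as absorbance at 595 nm.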

IC50	MIC	SMILES
0.09 µg/mL (≈ 0.258 µM)	0.625 µg/mL (≈ 1.79 µM)	CC1(C)S[C@@H]2[C@H](NC(=O)[C@H](N)c3ccccc3)C(=O)N2[C@H]1C(=O)O [AMPICILLIN]
3.59 µg/mL (≈ 2.54 µM)	10 µg/mL (≈ 7.06 µM)	CC[C@@H](C)[C@@H]1NC(=O)CNC(=O)[C@@H](C)N(C)C(=O)[C@H](C(C)C)NC(=O)[C@H]([C@@H](C)O)N(C)C(=O)[C@H](C(C)C)NC(=O)[C@H]([C@@H](C)O)N(C)C(=O)[C@H](C(C)C)NC(=O)CNC(=O)[C@@H](Cc2ccccc2)N(C)C(=O)[C@H](C(C)C)NC(=O)[C@H](CO)NC(=O)[C@H]([C@H](C)CC)N(C)C(=O)[C@H](CO)N(C)C1=O [VERRUCAMIDE A]
5.31 µg/mL (≈ 3.79 µM)	20 µg/mL (≈ 14.3 µM)	CC[C@@H](C)[C@@H]1NC(=O)CNC(=O)[C@@H](C)N(C)C(=O)[C@H](C(C)C)NC(=O)[C@H]([C@@H](C)O)N(C)C(=O)[C@H](C(C)C)NC(=O)[C@H]([C@@H](C)O)N(C)C(=O)[C@H](C(C)C)NC(=O)CNC(=O)[C@@H](Cc2ccccc2)N(C)C(=O)[C@H](C(C)C)NC(=O)[C@H](CO)NC(=O)[C@H](C(C)C)N(C)C(=O)[C@H](CO)N(C)C1=O [VERRUCAMIDE B] (cyclo(GV[NMeT]V[NMeT]V[dNMeA]G[aIle][NMeS][NMeV]SV[dNMeF]))
4.45 µg/mL (≈ 3.17 µM)	10 µg/mL (≈ 7.13 µM)	CC[C@@H](C)[C@H]1C(=O)N[C@@H](CO)C(=O)N[C@@H](C(C)C)C(=O)N(C)[C@H](Cc2ccccc2)C(=O)NCC(=O)N[C@@H](C(C)C)C(=O)N(C)[C@@H]([C@@H](C)O)C(=O)N[C@@H](C(C)C)C(=O)N(C)[C@@H]([C@@H](C)O)C(=O)N[C@@H](C(C)C)C(=O)N(C)[C@H](C)C(=O)NCC(=O)N[C@@H](C(C)C)C(=O)N(C)[C@@H](CO)C(=O)N1C [VERRUCAMIDE C]
9.09 µg/mL (≈ 6.55 µM)	40 µg/mL (≈ 28.8 µM)	CC(C)[C@@H]1NC(=O)[C@H]([C@@H](C)O)N(C)C(=O)[C@H](C(C)C)NC(=O)[C@H]([C@@H](C)O)N(C)C(=O)[C@H](C(C)C)NC(=O)CNC(=O)[C@@H](Cc2ccccc2)N(C)C(=O)[C@H](C(C)C)NC(=O)[C@H](CO)NC(=O)[C@H](C(C)C)N(C)C(=O)[C@H](CO)N(C)C(=O)[C@H](C(C)C)NC(=O)CNC(=O)[C@@H](C)N(C)C1=O [VERRUCAMIDE D]
